Measured values as given in ChEMBL document CHEMBL4177542, “A New Combination of a Pleuromutilin Derivative and Doxycycline for Treatment of Multidrug-Resistant Acinetobacter baumannii” (J Med Chem, 2017).
≈ marks a conversion by molar mass, not a printed value.

Key:
Acinetobacter baumannii [1] = assay: Growth inhibition of Acinetobacter baumannii ATCC 19606 after 48 hrs by resazurin dye based microdilution method; type: functional; conditions: ATCC 19606 = CIP 70.34 = JCM 6841, 48 h
Summary of the method: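 A. baumannii ATCC 19606 grown in tryptic soy broth, 37 °C with shaking, to mid-log (OD 0.5). Cultures treated with serial dilutions of inhibitor (DMSO stock 1 mg/100 μL), 48 h at 37 °C. Resazurin then added, 1 h at 37 °C with shaking. MIC is the lowest concentration staying blue; MBC is blue retained over 4 h, with CFU plating if needed (99.9% kill).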

Acinetobacter baumannii [2] = assay: Growth inhibition of multidrug-resistant Acinetobacter baumannii ATCC BAA 18002 after 48 hrs by resazurin dye based broth microdilution method; type: functional; conditions: ATCC BAA 18002, 48 h
Summary of the method: (§1)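 Broth microdilution in tryptic soy broth. Mid-log cultures (OD600 0.5) treated with serial dilutions from a DMSO stock (1 mg per 100 μL) for 48 h at 37 °C. Resazurin (stock 0.02%) then added for 1 h at 37 °C. MIC is the lowest concentration staying blue; MBC is blue retained over 4 h (99.9% kill), with CFU plating when needed.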

Acinetobacter baumannii [3] = assay: Synergistic antibacterial activity against Acinetobacter baumannii ATCC 19606 at 35:1 compound to doxycycline ratio after 48 hrs by resazurin dye based microdilution broth checkerboard method; type: functional; conditions: ATCC 19606 = CIP 70.34 = JCM 6841, 48 h
Summary of the method: (§2)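 Microdilution broth checkerboard of the compound combined with doxycycline, using the resazurin broth method (48 h, 37 °C, blue = no growth). ΣFIC = C_A/MIC_A + C_B/MIC_B, taken at the growth–no growth interface wells; ΣFIC below 0.5 is scored as synergy. MBC for the fixed-ratio combinations read as the 4 h resazurin endpoint.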

Acinetobacter baumannii [4] = assay: Synergistic bactericidal activity against Acinetobacter baumannii ATCC 19606 at 2:1 compound to doxycycline ratio after 48 hrs by resazurin dye based microdilution broth checkerboard method; type: functional; conditions: ATCC 19606 = CIP 70.34 = JCM 6841, 48 h, read-out: MBC99.9
Summary of the method: (§3)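 Checkerboard broth microdilution of drug pairs in tryptic soy broth on mid-log cultures (OD 0.5), 48 h at 37 °C. Growth read by resazurin (pink growth, blue no growth). MBC is blue retained over 4 h, CFU plating where needed. ΣFIC = C_A/MIC_A + C_B/MIC_B, taken at the growth/no-growth interface wells; ΣFIC <0.5 counts as synergy.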

Acinetobacter baumannii [5] = assay: Synergistic antibacterial activity against multidrug-resistant Acinetobacter baumannii ATCC […] at 35:1 compound to doxycycline ratio after 48 hrs by resazurin dye based microdilution broth checkerboard method; type: functional; conditions: ATCC BAA 18002, 48 h; summary of the method: as §2
Acinetobacter baumannii [6] = assay: Synergistic antibacterial activity against multidrug-resistant Acinetobacter baumannii ATCC […] at 2:1 compound to doxycycline ratio after 48 hrs by resazurin dye based microdilution broth checkerboard method; type: functional; conditions: ATCC BAA 18002, 48 h; summary of the method: as §2
Klebsiella pneumoniae [7] = assay: Synergistic bactericidal activity against Klebsiella pneumoniae ATCC 8047 at 60:1 compound to doxycycline ratio after 48 hrs by resazurin dye based microdilution broth checkerboard method; type: functional; conditions: ATCC 8047, 48 h, read-out: MBC99.9; summary of the method: as §3
Klebsiella pneumoniae [8] = assay: Synergistic antibacterial activity against Klebsiella pneumoniae ATCC 8047 at 35:1 compound to doxycycline ratio after 48 hrs by resazurin dye based microdilution broth checkerboard method; type: functional; conditions: ATCC 8047, 48 h; summary of the method: as §3
Klebsiella pneumoniae [9] = assay: Synergistic bactericidal activity against Klebsiella pneumoniae ATCC 8047 at 2:1 compound to doxycycline ratio after 48 hrs by resazurin dye based microdilution broth checkerboard method; type: functional; conditions: ATCC 8047, 48 h, read-out: MBC99.9; summary of the method: as §3
Klebsiella pneumoniae [10] = assay: Growth inhibition of Klebsiella pneumoniae ATCC 8047 after 48 hrs by resazurin dye based microdilution method; type: functional; conditions: ATCC 8047, 48 h; summary of the method: as §1
Escherichia coli [11] = assay: Synergistic antibacterial activity against Escherichia coli ATCC 10798 at 60:1 compound to doxycycline ratio after 48 hrs by resazurin dye based microdilution broth checkerboard method; type: functional; conditions: ATCC 10798, 48 h; summary of the method: as §3
Escherichia coli [12] = assay: Synergistic bactericidal activity against Escherichia coli ATCC 10798 at 60:1 compound to doxycycline ratio after 48 hrs by resazurin dye based microdilution broth checkerboard method; type: functional; conditions: ATCC 10798, 48 h, read-out: MBC99.9; summary of the method: as §3
Pseudomonas aeruginosa [13] = assay: Synergistic antibacterial activity against Pseudomonas aeruginosa ATCC 27853 at 60:1 compound to doxycycline ratio after 48 hrs by resazurin dye based microdilution broth checkerboard method; type: functional; conditions: ATCC 27853, 48 h; summary of the method: as §3
Pseudomonas aeruginosa [14] = assay: Synergistic bactericidal activity against Pseudomonas aeruginosa ATCC 27853 at 60:1 compound to doxycycline ratio after 48 hrs by resazurin dye based microdilution broth checkerboard method; type: functional; conditions: ATCC 27853, 48 h, read-out: MBC99.9; summary of the method: as §3
Pseudomonas aeruginosa [15] = assay: Synergistic antibacterial activity against Pseudomonas aeruginosa ATCC 27853 at 35:1 compound to doxycycline ratio after 48 hrs by resazurin dye based microdilution broth checkerboard method; type: functional; conditions: ATCC 27853, 48 h; summary of the method: as §2
Pseudomonas aeruginosa [16] = assay: Synergistic bactericidal activity against Pseudomonas aeruginosa ATCC 27853 at 2:1 compound to doxycycline ratio after 48 hrs by resazurin dye based microdilution broth checkerboard method; type: functional; conditions: ATCC 27853, 48 h, read-out: MBC99.9; summary of the method: as §3
Staphylococcus aureus = assay: Bactericidal activity against Staphylococcus aureus ATCC 25923 after 48 hrs by resazurin dye based microdilution method; type: functional; conditions: ATCC 25923, 48 h, read-out: MBC99.9; summary of the method: as §1
[17] = test system: Mycobacterium tuberculosis; assay: Synergistic bactericidal activity against Mycobacterium tuberculosis H37Rv at 2:1 compound to doxycycline ratio after 48 hrs by resazurin dye based microdilution broth checkerboard method; type: functional; conditions: read-out: MBC99.9
Acinetobacter baumannii [18] = assay: Potentiation of doxycycline-induced antimicrobial activity against Acinetobacter baumannii ATCC 19606 at 0.40 ug/ml in presence of 0.025 ug/ml doxycycline by microdilution broth checkerboard method; type: functional, ATCC 19606 = CIP 70.34 = JCM 6841
Summary of the method: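 A. baumannii ATCC 19606 in a broth microdilution checkerboard with doxycycline, 96 concentration combinations. ΣFIC = C_A/MIC_A + C_B/MIC_B, taken for wells at the growth/no-growth interface; ΣFIC <0.5 counts as synergy.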

[19] = Safety index, ratio of compound IC50 to valnemulin IC50 for African green monkey Vero cells; type: ADME, cell-based; conditions: chlorocebus sabaeus, read-out: Ratio IC50
Acinetobacter baumannii [20] = assay: Synergistic antibacterial activity against Acinetobacter baumannii ATCC 19606 infected in C57BL/6 mouse assessed as survival rate at compound to doxycycline ratio of 35:1 at 60 mg/kg, ip administered as single dose measured for 5 days (reference value: <20%); type: functional; conditions: ATCC 19606 = CIP 70.34 = JCM 6841, ip, 120 h
Summary of the method: (§4)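 C57BL/6 mice (n = 5 per group; 4 untreated controls) infected intraperitoneally with A. baumannii ATCC19606 grown at 37 °C and collected by centrifugation, at a dose giving 75% death. Single intraperitoneal dose (2 to 60 mg/kg) given 1 h after infection. Mice monitored for 5 days, with death as the end point; survival rate recorded.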

Acinetobacter baumannii [21] = assay: Synergistic antibacterial activity against Acinetobacter baumannii ATCC 19606 infected in C57BL/6 mouse assessed as survival rate at compound to doxycycline ratio of 35:1 at 2 mg/kg, ip administered as single dose measured for 5 days (reference value: <20%); type: functional; conditions: ATCC 19606 = CIP 70.34 = JCM 6841, ip, 120 h; summary of the method: as §4
Acinetobacter baumannii [22] = assay: Antibacterial activity against Acinetobacter baumannii ATCC 19606 infected in C57BL/6 mouse assessed as survival rate at 20 mg/kg, ip administered as single dose measured for 5 days (reference value: <20%); type: functional; conditions: ATCC 19606 = CIP 70.34 = JCM 6841, ip, 120 h; summary of the method: as §4

C=C[C@]1(C)C[C@@H](OC(=O)CSC(C)(C)CNC(=O)[C@H](N)C(C)C)[C@]2(C)[C@H](C)CC[C@]3(CC[C@@H](O)[C@H]32)[C@@H](C)[C@@H]1O
MIC (Acinetobacter baumannii [1]): 1.75 µg/mL (≈ 3.09 µM) | MIC (Acinetobacter baumannii [2]): 6.25 µg/mL (≈ 11 µM) | MIC (Acinetobacter baumannii [3]): 0.4 µg/mL | MBC (Acinetobacter baumannii [4]): 2 µg/mL | MIC (Acinetobacter baumannii [5]): 1.56 µg/mL | MIC (Acinetobacter baumannii [6]): 1.56 µg/mL | MBC (Klebsiella pneumoniae [7]): 3.25 µg/mL | MIC (Klebsiella pneumoniae [8]): 0.78 µg/mL | MBC (Klebsiella pneumoniae [9]): 1.56 µg/mL | MIC (Klebsiella pneumoniae [10]): < 6.25 µg/mL | MIC (Escherichia coli [11]): 0.25 µg/mL | MBC (Escherichia coli [12]): 1.56 µg/mL | MIC (Pseudomonas aeruginosa [13]): 12.5 µg/mL | MBC (Pseudomonas aeruginosa [14]): 25 µg/mL | MIC (Pseudomonas aeruginosa [15]): 12.5 µg/mL | MBC (Pseudomonas aeruginosa [16]): 12.5 µg/mL | MBC (Staphylococcus aureus): 25 µg/mL (≈ 44.1 µM) | MBC [17]: 6.25 µg/mL | fractional inhibitory concentration index (FICI) (Acinetobacter baumannii [18]): 0.19 | selectivity ratio [19]: 2.85 | survival at 60 mg/kg (Acinetobacter baumannii [20]): 100% | survival at 2 mg/kg (Acinetobacter baumannii [21]): 60% | survival at 20 mg/kg (Acinetobacter baumannii [22]): 100%
